Assay results from ChEMBL document CHEMBL4130635, “2,4-Diaminoquinazolines as Dual Toll-like Receptor (TLR) 7/8 Modulators for the Treatment of Hepatitis B Virus” (J Med Chem, 2018).
Activity calls are given as the source filed them. The rule behind the calls is not given here.

What was measured:
[1] = Cmax in Sprague-Dawley rat plasma at 10 mg/kg, po; type: ADME, organism-based; set-up: dose 10 mg/kg, route oral
Procedure, shortened: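 Male Sprague-Dawley rats given 10 mg/kg po as a solution. Compound measured in portal vein, systemic plasma and liver. Cmax taken from concentration–time profiles.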

[2] = Absolute bioavailability in cynomolgus monkey at 1 to 30 mg/kg; type: ADME, organism-based, Macaca fascicularis; conditions: in vivo
[3] = system: Toll-like receptor 7/8 (Homo sapiens); experiment: Agonist activity at TLR7/8 in human PBMCs assessed as decrease in intracellular HBV RNA levels in human hepatocytes infected with HBV genotype C for 12 days followed by exposure to conditioned supernatant from up to 5 uM compound treated PBMCs measured after 42 days
Plasma [4] = experiment: Upregulation of IP-10 mRNA expression levels in C57BL/6J mouse plasma at 10 mg/kg, po by RT-qPCR analysis (reference value: 1); type: functional
Cynomolgus monkey [5] = experiment: Induction of ISG response in cynomolgus monkey plasma assessed as upregulation of Isg15 mRNA expression at 1 mg/kg, po after 24 hrs by Fluidigm RT-qPCR analysis (reference value: 1); type: functional, Macaca fascicularis
Procedure, shortened: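 Cynomolgus monkeys, single oral doses of 1, 3, 9 and 30 mg/kg with a planned 2-week wash-out between doses. Systemic ISG (ISG15, Mx1, OAS1) mRNA was measured by Fluidigm RT-qPCR at 1, 2, 4, 8 and 24 h postdose.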

[6] = AUC (0 to last) in C57BL/6J mouse liver at 1 mg/kg, po by LC-MS analysis; type: ADME, organism-based; conditions: in vivo
Procedure, shortened: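 Healthy C57BL/6 mice were dosed once by mouth at 0.3, 1, 3, 10 or 30 mg/kg in 20% HP-β-CD, in groups of 15 per dose. Three mice per group were sacrificed at 0.5, 1, 2, 4 or 7 h, and plasma and liver compound levels were measured by LC–MS. Values were rounded to whole numbers.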

Cynomolgus monkey [7] = experiment: Activation of monocytes in cynomolgus monkey plasma assessed as upregulation of MCP1 levels at 9 mg/kg, po after 24 hrs by Luminex assay (reference value: 385 pg/ml); type: functional, Macaca fascicularis
Cynomolgus monkey [8] = experiment: Effect on cytokine profile in cynomolgus monkey plasma assessed as IL-12P70 levels at 9 mg/kg, po after 24 hrs by Luminex assay (reference value: 2.17 pg/ml); type: functional, Macaca fascicularis
Procedure, shortened: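 Healthy cynomolgus monkeys given single oral doses of 1, 3, 9 and 30 mg/kg, with a 2-week wash-out planned between doses. Systemic cytokine levels in plasma were sampled at 0.5, 1, 2, 4, 9 and 24 h postdose.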

Liver [9] = experiment: Anti-inflammatory activity in C57BL/6J mouse liver assessed as IL-10 levels at 1 mg/kg, po by multiplex assay (reference value: 2 pg/g); type: functional
Procedure, shortened: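 Mice (C57BL/6) got a single oral dose of 0.3–30 mg/kg in 20% HP-β-CD, in groups of 15. Three per group were sacrificed at 0.5, 1, 2, 4 or 7 h, and liver cytokines were measured by multiplex. Values were rounded to the nearest multiple of 5.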

[10] = AUC (0 to last) in cynomolgus monkey plasma at 3 mg/kg, po by LC-MS analysis; type: ADME, organism-based, Macaca fascicularis; set-up: dose 3 mg/kg, time 0 - last, route oral
Procedure, shortened: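 Healthy cynomolgus monkeys received single oral doses of 1, 3, 9 and 30 mg/kg, with a 2-week wash-out between doses. Systemic compound concentrations were measured by LC–MS at 0.25, 0.5, 1, 2, 4, 8 and 24 h postdose.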

[11] = Cytotoxicity against HEK293 cells assessed as reduction in cell viability after 6 hrs by ATP lite assay; type: cell-based; conditions: human
Liver [12] = experiment: Proinflammatory activity in C57BL/6J mouse liver assessed as TNFalpha levels at 10 mg/kg, po by multiplex assay (reference value: 15 pg/g); type: functional
Cynomolgus monkey [13] = experiment: Activation of monocytes in cynomolgus monkey plasma assessed as upregulation of MCP1 levels at 3 mg/kg, po after 24 hrs by Luminex assay (reference value: 385 pg/ml); type: functional, Macaca fascicularis
Cynomolgus monkey [14] = experiment: Anti-inflammatory activity in cynomolgus monkey plasma assessed as IL-10 levels at 3 mg/kg, po after 24 hrs by Luminex assay (reference value: 195 pg/ml); type: functional, Macaca fascicularis
Cynomolgus monkey [15] = experiment: Proinflammatory activity in cynomolgus monkey plasma assessed as IL-8 levels at 30 mg/kg, po after 24 hrs by Luminex assay (reference value: 430 pg/ml); type: functional, Macaca fascicularis
Liver [16] = experiment: Proinflammatory activity in C57BL/6J mouse liver assessed as CXCL-1 levels at 30 mg/kg, po by multiplex assay (reference value: 25 pg/g); type: functional
[17] = Cmax in cynomolgus monkey plasma at 30 mg/kg, po by LC-MS analysis; type: ADME, organism-based, Macaca fascicularis; set-up: dose 30 mg/kg, route oral
Procedure, shortened: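 Healthy cynomolgus monkeys received oral doses of 1, 3, 9 and 30 mg/kg, with a 2-week wash-out between doses. Systemic compound concentrations by LC−MS at 0.25, 0.5, 1, 2, 4, 8 and 24 h postdose.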

[18] = Protein binding in cynomolgus monkey plasma fraction at 5 uM after 4.5 hrs LC-MS/MS-based rapid equilibrium dialysis method; type: ADME, cell-free, Macaca fascicularis; conditions: read-out: PPB (converted)
[19] = Protein binding in human plasma fraction at 5 uM after 4.5 hrs LC-MS/MS-based rapid equilibrium dialysis method; type: ADME, cell-free; conditions: read-out: PPB (converted)
Plasma [20] = experiment: Proinflammatory activity in C57BL/6J mouse plasma assessed as TNFalpha levels at 10 mg/kg, po by multiplex assay (reference value: 70 pg/ml); type: functional
Mus musculus = experiment: Toxicity in C57BL/6J mouse at 30 mg/kg, po after 1 to 2 hrs […]; type: organism-based; conditions: in vivo
Cynomolgus monkey [21] = experiment: Upregulation of Tlr7 expression in cynomolgus monkey plasma at 9 mg/kg, po after 24 hrs by Fluidigm RT-qPCR analysis (reference value: 1.8); type: functional, Macaca fascicularis
Plasma [22] = experiment: Anti-inflammatory activity in C57BL/6J mouse plasma assessed as IL-10 levels at 30 mg/kg, po by multiplex assay (reference value: 120 pg/ml); type: functional
Procedure, shortened: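 Single oral gavage in 20% HP-β-CD to healthy C57BL/6 mice, groups of 15 at 0.3, 1, 3, 10 or 30 mg/kg. Three mice per group sacrificed at 0.5, 1, 2, 4 or 7 h. Plasma and liver cytokines by multiplex, maximum level reported, rounded to nearest multiple of 5.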

Liver [23] = experiment: Proinflammatory activity in C57BL/6J mouse liver assessed as IL-6 levels at 3 mg/kg, po by multiplex assay (reference value: 10 pg/g); type: functional
[24] = Intrinsic clearance in dog liver microsomes assessed per mg protein at 1 uM up to 60 mins; type: ADME, Canis lupus familiaris, microsome; conditions: read-out: CLH
[25] = Cmax in C57BL/6J mouse liver at 3 mg/kg, po by LC-MS analysis; type: ADME, organism-based; set-up: dose 3 mg/kg, route oral
Procedure, shortened: (§1)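 Healthy C57BL/6 mice, groups of 15, given a single oral dose (0.3, 1, 3, 10 or 30 mg/kg) in 20% HP-β-CD. Blood drawn at 0.5 h. Three mice per group sacrificed at 0.5, 1, 2, 4 or 7 h, and compound in plasma and liver measured by LC−MS. Values rounded to whole numbers.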

[26] = Cmax in C57BL/6J mouse plasma at 10 mg/kg, po by LC-MS analysis; type: ADME, organism-based; set-up: dose 10 mg/kg, route oral; procedure, shortened: as §1
[27] = Drug uptake in C57BL/6J mouse liver at 30 mg/kg, po by LC-MS analysis; type: ADME, organism-based; conditions: in vivo; procedure, shortened: as §1

With `CCC[C@@H](CCO)Nc1nc(N)nc2c(F)cccc12` the Cmax [1] was 16 ng/mL, the bioavailability [2] was less than 11% and the Activity [3] was “Active”. The “fold change (FC)” value (Plasma [4]) was 2875, the “fold change (FC)” value (Cynomolgus monkey [5]) was 145 and the AUClast [6] was 148 ng·h/g. It also gave an Activity (Cynomolgus monkey [7]) of 8890 pg/mL, an Activity (Cynomolgus monkey [8]) of 3.8 pg/mL and an Activity (Liver [9]) of 535 pg/g. The AUC(0-t) [10] was 383 ng·h/mL, the CC50 at 6 h [11] was greater than 24 µM and the Activity (Liver [12]) was 8330 pg/g. For the same compound, the Activity (Cynomolgus monkey [13]) was 7720 pg/mL, the Activity (Cynomolgus monkey [14]) was 1615 pg/mL and the Activity (Cynomolgus monkey [15]) was 1840 pg/mL. For the same compound, the Activity (Liver [16]) was greater than 83333 pg/g, the Cmax [17] was 2070 ng/mL and the fraction unbound at 4.5 h, 5 µM [18] was 0.46. For the same compound, the fraction unbound at 4.5 h, 5 µM [19] was 0.34, the Activity (Plasma [20]) was greater than 10000 pg/mL and the Activity (Mus musculus) was “Toxic”. For the same compound, the “fold change (FC)” value (Cynomolgus monkey [21]) was 3.5, the Activity (Plasma [22]) was 5170 pg/mL and the Activity (Liver [23]) was 3225 pg/g. The microsomal CLint at 1 µM [24] was 21 µL/min/mg, the Cmax [25] was 385 ng/g and the Cmax [26] was 148 ng/mL. It also gave a Drug uptake [27] of 462 ng/g.
